Only some compounds are listed: those with a hit (about 3.2% of all), similar ones and a draw of the others.
DENV2 CPE rescue: inhibitors of DENV2 cytopathic effect; DENV2-infected cells, cytopathic effect rescue, plate reader; CPE inhibition, % at 9.99 µM; hit rate 1.7% among 350,000; in the data active means CPE inhibition above about 20%, passing the limit was not always enough; inconclusive means no clear call, values can overlap the other calls; tested in BHK-21 cells;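 further: 0% = median of neutral control wells and 100% = median of positive control wells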
Ecoli rRNA inh: inhibitors of bacterial rRNA selective over humanized ribosomes. E. coli WT GFP vs humanized-ribosome RFP mutants, fluorescence, 24 h; hits give low values; DMSO median 0, no signal -100. AID 720706. GFP signal change (wild-type ribosome), % (test concentration not listed). hit rate 1.6% among 350,000;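 active means significant combined selectivity score with lowered wild-type GFP, culture density cut under 30%, mutant RFP and density less affected; inactive means any of these conditions unmet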
AF4-AF9 inh: blocks AF4 peptide binding to human AF9; hit rate 0.47% among 350,000; inhibition, % at 10 µM; AlphaScreen, biotin-AF4 peptide binding to FLAG-AF9; P42568;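 active means every replicate reaching a set inhibition limit, whatever the replicate mean, cut at about 25% in these data; inconclusive means mean inhibition reaches that limit but some replicates miss it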;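 further: 0% = plate neutral control median and 100% = total signal loss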
Target sequence (P42568 whole entry, looked up): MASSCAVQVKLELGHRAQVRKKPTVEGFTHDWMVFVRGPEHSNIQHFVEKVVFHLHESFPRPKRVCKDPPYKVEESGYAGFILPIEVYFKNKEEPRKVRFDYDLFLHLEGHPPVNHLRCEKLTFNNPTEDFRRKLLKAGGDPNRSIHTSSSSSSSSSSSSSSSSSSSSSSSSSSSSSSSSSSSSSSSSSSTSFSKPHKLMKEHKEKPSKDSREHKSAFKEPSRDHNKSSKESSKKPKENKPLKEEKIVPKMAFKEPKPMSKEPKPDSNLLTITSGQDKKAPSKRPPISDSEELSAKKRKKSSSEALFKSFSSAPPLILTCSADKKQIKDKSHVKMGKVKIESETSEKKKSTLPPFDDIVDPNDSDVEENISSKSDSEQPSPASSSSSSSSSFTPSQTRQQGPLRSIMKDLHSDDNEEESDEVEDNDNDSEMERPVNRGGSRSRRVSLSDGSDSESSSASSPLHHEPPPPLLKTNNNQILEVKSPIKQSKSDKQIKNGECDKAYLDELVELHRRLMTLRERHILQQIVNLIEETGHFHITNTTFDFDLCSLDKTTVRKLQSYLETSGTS
PfHsp90 yeast 2: reduces growth (ATP signal) of yeast expressing P. falciparum Hsp90; S. cerevisiae expressing PfHsp90, BacTiter-Glo ATP, 48 h; yeast lacking PDR1 and PDR3 efflux regulators; inhibition, % at 9.4 µM; hit rate 0.32% among 310,000; AID 504621;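 active means every replicate shows inhibition above about 80%, whatever the replicate mean, limit read from the data; inconclusive means mean inhibition reaches the set limit but some replicate falls short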;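 further: 0% = DMSO neutral controls and 100% = 20 µM radicicol positive controls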
S100A4 MyoIIA: S100A4-myosin IIA interaction inhibition; hit rate 0.14% among 360,000; inhibition, % at 10.7 µM; AID 652163; S100A4/TAMRA-MyoIIA peptide fluorescence polarization;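 active means mean inhibition of at least 70% across replicates, with every replicate also reaching that level; inconclusive means mean inhibition reaches 70% but some replicates fall short; inactive means mean inhibition below 70%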
Target sequence (P26447 whole entry, looked up): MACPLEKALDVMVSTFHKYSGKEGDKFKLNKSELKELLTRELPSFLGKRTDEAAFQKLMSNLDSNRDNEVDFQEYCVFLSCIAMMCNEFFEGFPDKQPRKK
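incubation = readout 5 min after mixing, signal stable up to 60 min | system = S100A4 monomer protein | buffer or medium = HEPES pH 7.2 with CaCl2, KCl, NaCl, DTT, Triton | benchmarks = neutral control DMSO, positive control TFP | also added = fluorescent myosin IIA peptide, 5 nM | compound dosing = one concentration per compound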
Cneo AK release: causes C. neoformans cell lysis | hit rate 0.2% among 360,000 | lysis activity, % at 15 µM | adenylate kinase release luminescence, 4 h; normalised: neutral wells 0, clomiphene wells 100;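 active means mean lysis activity across replicates of at least 80%, whatever share of replicates individually reach that level; inactive means mean lysis activity below 80%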
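Schedule: static 4 h at 37 °C with compound, 1 h detection; system: C. neoformans cells; benchmarks: Clomiphene as positive control; buffer or medium: fresh YPD medium; measure: luminescence rise reflecting yeast cell lysis; measured by: luminescent adenylate kinase detection reagent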
AID977621: wild-type E. coli growth inhibition versus H69 humanized strain – H69 mutant RFP, wild-type GFP, cherry-pick, dose response; 1,900 tested, under 10 active; activity change, negative = inhibition at 50 µM; fluorescence, 24 h; shares compounds with Ecoli rRNA inh;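 active means Wild-type ribosome reporter drop at least double the humanized mutant ribosome reporter drop, growth loss under a set limit; inconclusive means no clear call, values can overlap the other calls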;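 further: wild-type GFP and H69 mutant RFP strains grown together 50/50 in each well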
AID977628: growth of wild-type and h24-humanized E. coli strains – h24 mutant RFP vs wild-type GFP, cherry-pick, dose response | shares compounds with Ecoli rRNA inh | E. coli WT GFP strain growth, fluorescence, 24 h | activity change, negative = inhibition at 50 µM | 1,900 tested, under 10 active;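 active means compound lowering the normal-ribosome reporter at least twice as much as the humanized-ribosome reporter, growth loss under a set limit; inconclusive means no clear call, values can overlap the other calls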;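 further: wild-type GFP and h24 humanized RFP strains co-cultured 1 to 1 per well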
* = called active by the depositor; ? = inconclusive; . = no result shown; ! = not confirmed by another sample.

SMILES	DENV2 CPE rescue	Ecoli rRNA inh	AF4-AF9 inh	PfHsp90 yeast 2	S100A4 MyoIIA	Cneo AK release	AID977621	AID977628
COc1ccc(CNC(=O)CSCc2c(F)cccc2Cl)cc1	15.4	-26.7*	-29.9	-14.9	2.8	-4.3	-2.64	.
COc1ccc(CNC(=O)Cc2cn(C)c3ccccc23)c(OC)c1	7.8	-24.4*	0.9	2.3	-2.4	3.8	-1.09	-6.29
CCCC(=O)N(CCc1ccc(OC)cc1)Cc1nc2ccccc2c(=O)[nH]1	3.3	-21.0*	1.5	-4.1	-4.8	0.1	.	-7.71
O=C(C[C@@H]1C[C@H]2c3cc(NC(=O)Nc4ccccc4)ccc3O[C@H]2[C@@H](CO)O1)NC1CCCC1	0.5	11.5	1.8	.	-8.7	56.3	.	.
Cc1noc(C)c1NC(=O)N(C)C[C@@H]1OCCCC[C@@H](C)Oc2ccc(NS(C)(=O)=O)cc2C(=O)N([C@H](C)CO)C[C@@H]1C	-5.6	3.7	.	.	.	0.4	.	.
O=C(Nc1cccc(Oc2ccc3c(c2)C(=O)NC3=O)c1)c1cccs1	7.3	-29.9*	4.7	-11.0	1.7	.	-4.26	.
O=C(Nc1cc(S(=O)(=O)N2CCCCC2)ccc1N1CCCCC1)C1CC1	2.5	-20.1*	0.0	-10.7	0.6	.	-6.49	-5.63
Cc1cc(C)nc(N/N=C/c2ccccc2OCc2ccc(Br)cc2)n1	16.8	2.0	-1.4	-15.8	-2.7	1.8	.	.
C[C@@H]1CN([C@@H](C)CO)C(=O)c2cccc(NS(=O)(=O)c3ccc(Cl)cc3)c2O[C@H]1CN(C)C(=O)Nc1ccccc1	-3.2	-2.0	-10.5	.	-0.3	0.9	.	.
COc1ccc(-c2csc(N)n2)cc1F	-1.6	-17.4*	0.6	13.1	-7.9	.	-5.95	-3.15
NC(=O)C1CCN(C2=C(NS(=O)(=O)c3ccccc3)C(=O)c3ccccc3C2=O)CC1	-3.1	1.3	12.8	0.2	-1.3	.	.	.
COc1ccc(CCN2C(=O)c3ccccc3C2c2nnnn2-c2c(C)cccc2C)cc1OC (stereo not drawn)	3.1	-14.2	1.2	.	-4.9	.	.	.
CC(NC(=O)C12CC3CC(C)(CC(C)(C3)C1)C2)c1ccncc1 (stereo not drawn)	1.8	-23.6*	-6.9	0.4	-5.7	1.4	-19.6	-7.7
COc1cccc(C2=Nn3c(nnc3-c3ccccc3O)SC2)c1	.	.	.	-22.1	.	-2.0	.	.
COc1ccc(-c2cc(C(=O)N3CCc4ccccc4C3)no2)cc1	6.4	-26.2*	-2.8	-26.9	3.6	-2.2	-5.01	.
CC(C)NC(=O)N(C)C[C@H]1Oc2cc(C#CC3CC3)ccc2S(=O)(=O)N([C@@H](C)CO)C[C@H]1C	-4.1	0.3	-2.1	.	6.4	0.3	.	.
Cc1cccc(-c2nsc(SCC(=O)NCC3CCCO3)n2)c1 (stereo not drawn)	-2.6	-21.9*	-1.3	10.2	38.3	.	-3.06	1.95
Cc1noc(C)c1NC(=O)Nc1ccc2c(c1)C(=O)N([C@@H](C)CO)C[C@H](C)[C@@H](CN(C)C(=O)Nc1ccc3c(c1)OCO3)OCCCC[C@H](C)O2	-0.7	2.7	4.6	.	10.7	-0.5	-3.91	11.6
COc1ccc(-c2ccc(C(=O)NCc3ccccc3)c3occc23)c(C)c1	-13.9	6.7	0.8	.	2.5	0.0	.	.
COc1cc2ccccc2cc1C(=O)NC1CCC(C)CC1 (stereo not drawn)	2.8	-0.4	-2.6	-7.7	-4.4	-3.5	.	.
COc1ccccc1C(=O)N(CCN(C)C)c1nc2cc(C)cc(C)c2s1	0.0	-13.6	19.9	1.2	3.9	.	.	.
Cc1ccccc1-c1ccc(C2[C@@H]3CN(C(=O)Nc4cccc(F)c4)C[C@H]2N3)cc1 (stereo partly drawn)	?	-63.1	4.1	.	-1.1	.	.	.
Cc1onc(-c2c(F)cccc2Cl)c1C(=O)c1ccccc1O	0.1	-41.7*	-0.2	14.3	-0.7	5.8	-10.5	?
C[C@@H]1CN([C@H](C)CO)S(=O)(=O)c2ccc(-c3ccccc3F)cc2O[C@H]1CN(C)Cc1cccnc1	5.8	-56.5	6.4	.	-2.1	-2.2	.	.
Cc1cccc(-c2ccc([C@H]3[C@@H](CO)N4CCCCN(S(=O)(=O)c5ccccc5C)C[C@@H]34)cc2)c1	-0.3	2.0	-2.7	.	3.5	-0.1	-3.93	-3.02
SMILES	DENV2 CPE rescue	Ecoli rRNA inh	AF4-AF9 inh	PfHsp90 yeast 2	S100A4 MyoIIA	Cneo AK release	AID977621	AID977628
O=C(N[C@H]1CC[C@@H](CCn2cc(Cc3ccccc3)nn2)O[C@@H]1CO)c1ccccn1	12.5	0.4	-1.3	.	2.6	-6.2	.	.
O=C(O)c1ccccc1NC(=O)C(c1ccccc1)c1ccccc1	-7.9	-30.4*	-2.1	8.3	-1.2	14.5	-14	-11.7
CCCN1[C@@H]2Cn3c(ccc(/C=C/c4ccccc4)c3=O)[C@H]1[C@@H](C(=O)NCC1CC1)[C@@H]2CO	?	-3.5	-10.2	.	-0.4	3.2	.	.
CN1C(=O)c2cc(NC(=O)c3cccc(F)c3)ccc2OC[C@H]2O[C@@H](CC(=O)NCC3CCCCC3)CC[C@@H]21	-2.5	-25.1*!	-1.2	.	-0.2	-3.7	-8.61	-0.169
Cc1ccc(S(=O)(=O)N(C)C[C@H]2OCCCC[C@H](C)Oc3ccc(NS(C)(=O)=O)cc3C(=O)N([C@H](C)CO)C[C@H]2C)cc1	15.3	-9.0	-4.5	.	1.6	-1.8	.	.
COc1ccc(NC(=O)Nc2cccc3c2O[C@@H](CN(C)S(=O)(=O)c2ccc(Cl)cc2)[C@H](C)CN([C@H](C)CO)C3=O)cc1	-8.9	-4.2	-0.2	.	3.5	4.7	.	?
C[C@@H]1CC(=O)[C@H]2CC(CO)=CCC[C@@H]2[C@@]1(C)CC/C(=C/CO)CO	.	.	.	-10.4	.	-8.6	.	.
O=C(Nc1ccc(Cl)cn1)c1cc2c(s1)-c1ccccc1OC2	5.6	-22.4*	-2.1	2.6	0.6	-7.5	-7.2	?
CC(C)C(=O)Nc1ccc2c(c1)C(=O)N(C)[C@H]1CC[C@@H](CC(=O)NCCCN(C)C)O[C@H]1CO2	-7.0	2.9	-19.2	.	3.2	2.7	.	.
CC(=O)N1[C@H](CO)[C@@H]2c3ccccc3N(C(=O)c3ccc(F)cc3)C[C@@H]21	.	4.0	.	.	.	-1.2	.	.
Cc1nc2ncnn2c(N2CCC(C(=O)NC3CCCC3)CC2)c1Cc1ccccc1	3.3	-19.0*	3.7	.	-2.6	0.0	-10.1	-7.49
Cc1noc(C)c1S(=O)(=O)Nc1ccc2c(c1)C(=O)N([C@@H](C)CO)C[C@@H](C)[C@H](CN(C)Cc1ccccc1)O2	3.2	0.5	1.1	.	-13.4	-2.3	.	.
CCCCn1c(N)c(N(CC(C)C)C(=O)c2cc(Cl)nc3ccccc23)c(=O)[nH]c1=O	4.9	15.1	-1.7	.	-6.9	.	.	.
CC(C)NC(=O)Nc1ccc2c(c1)C(=O)N([C@H](C)CO)C[C@H](C)[C@@H](CN(C)Cc1ccc(C(=O)O)cc1)O2	3.2	-0.3	-4.5	.	-0.2	-4.7	.	.
O=C1NC(CCc2ccccc2)C(=O)N1Cc1cccc2ccccc12 (stereo not drawn)	1.3	-21.1*	-19.2	-34.9	-3.5	.	-1.72	.

High-throughput results deposited in PubChem by Broad Institute.
